# Reference: ChEMBL document CHEMBL1128513, “(Aryloxy)methylsilane derivatives as new cholesterol biosynthesis inhibitors: synthesis and hypocholesterolemic activity of a new class of squalene epoxidase inhibitors” (J Med Chem, 1995)
# Assays:
# HepG2 [1] = test: In vitro ability to inhibit cholesterol biosynthesis in HepG2 cells in culture from [14C]acetate.; assay type: functional, cell-based; conditions: Homo sapiens
# [2] = In vivo ability to inhibit cholesterol biosynthesis from [14C]acetate after a single oral administration in female rats.; assay type: functional; conditions: Rattus norvegicus
# Summary of the method: (§1)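 Female SD rats (60–80 g) kept 11 days on a reversed light cycle with free access to food and water. Single oral dose at 9:00 a.m., suspended in water with 2% DMSO and 5% Tween 80 (1 mL/100 g). [14C]acetate given i.p. at 80 μCi/kg 1 h later. Liver taken after a further 1 h, saponified, and [14C]cholesterol analysed by TLC against controls. Mean ED50 from at least two experiments.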
# [3] = In vitro ability to inhibit cholesterol biosynthesis in HepG2 cells in culture from [14C]mevalonate.; assay type: functional, cell-based
# Summary of the method: (§2)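 Hep-G2 cells grown in DMEM with 10% fetal calf serum to subconfluence, then 48 h in DMEM plus 2% Ultroser G. Pretreated 1 h with compound or vehicle (DMSO 0.1%), then [14C]mevalonate (1 μCi/mL) for 4 h. Cells lysed in KOH and saponified in ethanolic KOH at 75 °C for 1 h. Nonsaponifiable lipids separated by TLC. IC50 derived from % [14C]cholesterol versus control cells.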
# [4] = In vitro ability to inhibit cholesterol biosynthesis in HepG2 cells in culture from [14C]acetate; assay type: functional, cell-based
# HepG2 [5] = test: In vitro ability to inhibit cholesterol biosynthesis in HepG2 cells in culture from [14C]mevalonate; assay type: functional, cell-based; conditions: Homo sapiens; summary of the method: as §2
# Rattus norvegicus = test: In vivo ability to inhibit cholesterol biosynthesis from [14C]acetate after a single oral administration in female rats; assay type: functional; summary of the method: as §1
Compound,ED50 [2],IC50 [3],other results
CCN(CC#CC#CC(C)(C)OC)Cc1cccc(OC[Si](C)(C)c2ccccc2C)c1,1.8 mg/kg,290 nM,IC50 (HepG2 [1]): 120 nM
CCN(CC#CC#CC(C)(C)C)Cc1cccc(OC[Si](C)(C)c2ccccc2C)c1,5 mg/kg,780 nM,–
CCN(C/C=C/C#CC(C)(C)C)Cc1cccc(OC[Si](C)(C)c2ccc(SC)cc2)c1,–,> 10000 nM,–
CCN(C/C=C/C#CC(C)(C)C)Cc1cccc(OC[Si](C)(C)c2ccc(S)cc2)c1,–,10000 nM,–
CCN(C/C=C/C#CC(C)(C)C)Cc1cccc(OC[Si](C)(C)c2ccc(Cl)cc2)c1,> 40 mg/kg,> 10000 nM,–
CCN(C/C=C/C#CC(C)(C)C)Cc1cccc(OC[Si](C)(C)c2ccc(C=O)cc2)c1,20 mg/kg,140 nM,IC50 [4]: 150 nM
CCN(C/C=C/C#CC(C)(C)C)Cc1cccc(OC[Si](C)(C)c2ccccc2OC)c1,> 40 mg/kg,5000 nM,–
CCN(C/C=C/C#CC(C)(C)C)Cc1cccc(OC[Si](C)(C)Cc2ccccc2)c1,> 40 mg/kg,> 10000 nM,–
CCN(C/C=C/C#CC(C)(C)C)Cc1cccc(OC[Si](C)(C)c2ccc(C(N)=O)cc2)c1,–,1000 nM,–
CCN(C/C=C/C#CC(C)(C)C)Cc1cccc(OC[Si](C)(C)c2ccccc2C(F)(F)F)c1,20 mg/kg,1480 nM,–
CCN(C/C=C/C#CC(C)(C)C)Cc1cccc(OC[Si](C)(C)c2ccc(OC)cc2)c1,–,> 10000 nM,–
CCN(C/C=C/C#CC(C)(C)C)Cc1cccc(OC[Si](C)(C)c2cccc(C)c2)c1,–,> 10000 nM,–
CCN(C/C=C/C#CC(C)(C)C)Cc1cccc(OC[Si](C)(C)c2ccccc2C#N)c1,7 mg/kg,80 nM,IC50 [4]: 80 nM
CCN(C/C=C/C#CC(C)(C)C)Cc1cccc(OC[Si](C)(C)c2ccc(C)cc2)c1,–,5000 nM,–
CCN(C/C=C/C#CC(C)(C)C)Cc1cccc(OCc2cc(-c3ccsc3)cs2)c1,–,–,IC50 (HepG2 [5]): 20 nM; ED50 (Rattus norvegicus): 2.5 mg/kg
CC[C@H](C)C(=O)O[C@H]1C[C@H](O)C=C2C=C[C@H](C)[C@H](CC[C@@H](O)C[C@@H](O)CC(=O)O)[C@H]21 [PRAVASTATIN],–,–,IC50 (HepG2 [5]): […]; IC50 [4]: 430 nM; ED50 (Rattus norvegicus): 0.9 mg/kg
CCN(C/C=C/C#CC(C)(C)C)Cc1cccc(OC[Si](C)(C)c2ccc(Br)cc2)c1,> 40 mg/kg,> 10000 nM,–
CCN(C/C=C/C#CC(C)(C)C)Cc1cccc(OC[Si](C)(C)c2ccc(C#N)cc2)c1,> 40 mg/kg,60 nM,IC50 (HepG2 [1]): 70 nM
CCN(C/C=C/C#CC(C)(C)C)Cc1cccc(OC[Si](C)(C)CCc2ccccc2)c1,–,> 10000 nM,–
CCN(C/C=C/C#CC(C)(C)C)Cc1cccc(OC[Si](C)(C)c2ccccc2C)c1,3.8 mg/kg,120 nM,IC50 (HepG2 [1]): 150 nM
CCN(C/C=C/C#CC(C)(C)C)Cc1cccc(OC[Si](C)(C)c2ccccc2)c1,20 mg/kg,500 nM,IC50 [4]: 800 nM
C=Cc1ccc([Si](C)(C)COc2cccc(CN(CC)C/C=C/C#CC(C)(C)C)c2)cc1,> 40 mg/kg,1320 nM,–
CCN(C/C=C/C#CC(C)(C)C)Cc1cccc(OC[Si](C)(C)c2ccc(F)cc2)c1,> 40 mg/kg,5000 nM,–
